Data reported in ChEMBL document CHEMBL2010702, “Design and evaluation of a series of pyrazolopyrimidines as p70S6K inhibitors” (Bioorg Med Chem Lett, 2012).

Assays:
[1] = Inhibition of p70S6K-mediated S6 phosphorylation in human A549 cells after 3 hrs by chemiluminescence assay; assay type: cell-based; settings: A549, 3 h
Summary of the method: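 A549 cells seeded at 7.5 × 10^3/well in DMEM with 10% FBS and 1% non-essential amino acids, grown 48 h at 37 °C, then exposed 3 h to compound ([…], triplicate, 0.2% DMSO). Fixed in formaldehyde, blocked, probed overnight at 4 °C with anti-phospho-S6 (Ser240/244) or anti-total-S6, then HRP secondary; chemiluminescent ELISA read-out.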

[2] = Inhibition of PKA
[3] = target: Ribosomal protein S6 kinase beta-1 (Homo sapiens, UniProt P23443, D18H/T412E); assay: Inhibition of human p70S6K D18H and T412E mutant using RRRLSSLRA as substrate after 3 hrs by luciferase-luciferin-coupled chemiluminescence assay
[4] = target: Ribosomal protein S6 kinase alpha-3 (Homo sapiens, UniProt P51812); assay: Inhibition of Rsk2
[5] = target: RAC-beta serine/threonine-protein kinase (Homo sapiens, UniProt P31751); assay: Inhibition of Akt2
[6] = target: Serine/threonine-protein kinase pim-1 (Homo sapiens, UniProt P11309); assay: Inhibition of PIM1
[7] = target: RAC-alpha serine/threonine-protein kinase (Homo sapiens, UniProt P31749); assay: Inhibition of Akt1
[8] = test system: Rattus norvegicus; assay: Dose normalized AUC in rat at 2.5 mg/kg, iv; assay type: ADME, organism-based; parameters: dose 2.5 mg/kg, route intravenous; settings: in vivo
[9] = test system: Rattus norvegicus; assay: Dose normalized AUC in rat at 2.5 mg/kg, po; assay type: ADME, organism-based; parameters: dose 2.5 mg/kg, route oral; settings: in vivo
[10] = Half life in rat at 2.5 mg/kg, iv; assay type: ADME, organism-based; parameters: dose 2.5 mg/kg, route intravenous; settings: in vivo
[11] = test system: Mus musculus; assay: Inhibition of p70S6K-mediated S6 phosphorylation in human PC3 cells xenografted in mouse at 100 mg/kg, po; assay type: functional; settings: PC-3
[12] = test system: PC-3; assay: Antitumor activity against human PC3 cells xenografted in mouse assessed as tumor growth inhibition compound administered po bid for 14 days; assay type: functional, organism-based
Summary of the method: (§1)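 PC3 prostate carcinoma xenografts in mice; compound given orally at 30, 100 or 300 mg/kg twice daily for 14 days; tumor growth inhibition recorded.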

[13] = test system: PC-3; assay: Antitumor activity against human PC3 cells xenografted in mouse assessed as tumor growth inhibition at 100 mg/kg, po bid for 14 days; assay type: functional; settings: PC-3, 336 h, read-out: GI; summary of the method: as §1
[14] = Cmax in rat at 2.5 mg/kg, iv; assay type: ADME, organism-based; parameters: dose 2.5 mg/kg, route intravenous; settings: in vivo
[15] = Cmax in rat at 2.5 mg/kg, po; assay type: ADME, organism-based; parameters: dose 2.5 mg/kg, route oral; settings: in vivo
[16] = Half life in rat at 2.5 mg/kg, po; assay type: ADME, organism-based; parameters: dose 2.5 mg/kg, route oral; settings: in vivo
[17] = Volume of distribution in rat at 2.5 mg/kg, iv and 2.5 mg/kg, po; assay type: ADME, organism-based; settings: in vivo
[18] = Oral bioavailability in rat at 2.5 mg/kg; assay type: ADME, organism-based; settings: in vivo
[19] = Clearance in rat at 2.5 mg/kg, iv and 2.5 mg/kg, po; assay type: ADME, organism-based; settings: in vivo
[20] = test system: PC-3; assay: Antitumor activity against human PC3 cells xenografted in mouse assessed as tumor growth inhibition at 30 mg/kg, po bid for 14 days; assay type: functional; settings: PC-3, 336 h, read-out: GI; summary of the method: as §1
[21] = test system: PC-3; assay: Antitumor activity against human PC3 cells xenografted in mouse assessed as tumor growth inhibition at 300 mg/kg, po bid for 14 days; assay type: functional; settings: PC-3, 336 h, read-out: GI; summary of the method: as §1

Chain of RAC-alpha serine/threonine-protein kinase (P31749 whole entry): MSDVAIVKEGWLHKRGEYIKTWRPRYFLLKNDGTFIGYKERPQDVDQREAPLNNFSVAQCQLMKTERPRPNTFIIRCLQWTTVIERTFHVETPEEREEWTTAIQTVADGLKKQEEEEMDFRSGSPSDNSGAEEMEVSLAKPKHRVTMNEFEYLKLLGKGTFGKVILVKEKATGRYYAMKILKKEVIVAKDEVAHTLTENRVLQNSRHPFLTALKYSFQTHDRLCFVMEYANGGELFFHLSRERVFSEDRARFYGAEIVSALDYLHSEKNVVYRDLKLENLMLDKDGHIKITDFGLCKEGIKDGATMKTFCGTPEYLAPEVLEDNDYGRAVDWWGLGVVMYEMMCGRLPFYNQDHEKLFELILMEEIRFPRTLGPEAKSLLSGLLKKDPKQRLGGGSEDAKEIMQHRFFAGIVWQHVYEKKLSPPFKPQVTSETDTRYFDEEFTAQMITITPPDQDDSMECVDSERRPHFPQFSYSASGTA
Chain of Ribosomal protein S6 kinase alpha-3 (P51812 whole entry): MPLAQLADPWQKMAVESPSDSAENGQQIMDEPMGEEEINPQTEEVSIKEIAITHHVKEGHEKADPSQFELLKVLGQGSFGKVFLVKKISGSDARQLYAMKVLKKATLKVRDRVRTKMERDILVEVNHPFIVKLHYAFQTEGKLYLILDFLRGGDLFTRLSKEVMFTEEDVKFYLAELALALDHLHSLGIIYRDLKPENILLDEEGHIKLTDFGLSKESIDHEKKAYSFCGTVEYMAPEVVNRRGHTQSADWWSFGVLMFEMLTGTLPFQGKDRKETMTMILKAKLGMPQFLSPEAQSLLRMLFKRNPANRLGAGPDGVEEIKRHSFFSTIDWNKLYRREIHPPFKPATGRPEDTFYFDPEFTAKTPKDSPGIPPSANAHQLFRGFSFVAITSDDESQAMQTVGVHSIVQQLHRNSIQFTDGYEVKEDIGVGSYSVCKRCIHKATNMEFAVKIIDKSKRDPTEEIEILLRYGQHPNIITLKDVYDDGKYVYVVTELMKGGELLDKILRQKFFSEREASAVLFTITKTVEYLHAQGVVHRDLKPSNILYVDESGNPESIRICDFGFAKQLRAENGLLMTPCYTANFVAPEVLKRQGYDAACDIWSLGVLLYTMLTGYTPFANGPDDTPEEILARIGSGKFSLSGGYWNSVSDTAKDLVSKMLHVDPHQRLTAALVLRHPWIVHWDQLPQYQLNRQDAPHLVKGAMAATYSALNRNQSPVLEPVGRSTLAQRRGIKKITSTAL
Chain of RAC-beta serine/threonine-protein kinase (P31751 whole entry): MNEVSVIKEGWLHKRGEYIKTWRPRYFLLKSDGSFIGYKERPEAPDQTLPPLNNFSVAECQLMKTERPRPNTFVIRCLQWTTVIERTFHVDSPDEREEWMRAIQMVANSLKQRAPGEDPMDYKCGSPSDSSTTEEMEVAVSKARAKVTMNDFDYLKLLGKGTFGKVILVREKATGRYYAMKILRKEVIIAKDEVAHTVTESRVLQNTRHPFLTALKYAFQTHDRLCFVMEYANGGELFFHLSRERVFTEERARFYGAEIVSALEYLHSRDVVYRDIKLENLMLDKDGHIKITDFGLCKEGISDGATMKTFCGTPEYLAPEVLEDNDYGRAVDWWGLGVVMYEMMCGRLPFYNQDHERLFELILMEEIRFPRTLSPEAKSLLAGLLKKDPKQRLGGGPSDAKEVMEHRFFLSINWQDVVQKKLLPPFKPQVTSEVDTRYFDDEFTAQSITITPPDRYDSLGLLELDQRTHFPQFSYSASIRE
Chain of Ribosomal protein S6 kinase beta-1 (P23443 whole entry D18H/T412E): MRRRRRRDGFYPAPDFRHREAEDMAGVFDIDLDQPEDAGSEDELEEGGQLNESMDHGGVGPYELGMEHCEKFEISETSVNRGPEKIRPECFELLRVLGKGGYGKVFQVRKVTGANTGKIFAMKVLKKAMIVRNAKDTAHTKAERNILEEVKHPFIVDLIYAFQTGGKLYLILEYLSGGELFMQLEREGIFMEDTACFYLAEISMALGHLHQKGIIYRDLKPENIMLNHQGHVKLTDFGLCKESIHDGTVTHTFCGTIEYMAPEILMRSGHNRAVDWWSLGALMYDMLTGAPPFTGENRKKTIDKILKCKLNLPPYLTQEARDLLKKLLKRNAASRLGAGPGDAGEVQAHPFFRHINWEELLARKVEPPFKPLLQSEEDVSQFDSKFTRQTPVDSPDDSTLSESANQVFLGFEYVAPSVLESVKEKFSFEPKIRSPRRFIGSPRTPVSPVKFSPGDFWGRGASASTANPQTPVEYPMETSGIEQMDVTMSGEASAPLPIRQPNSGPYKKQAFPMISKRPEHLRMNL
Chain of Serine/threonine-protein kinase pim-1 (P11309 whole entry): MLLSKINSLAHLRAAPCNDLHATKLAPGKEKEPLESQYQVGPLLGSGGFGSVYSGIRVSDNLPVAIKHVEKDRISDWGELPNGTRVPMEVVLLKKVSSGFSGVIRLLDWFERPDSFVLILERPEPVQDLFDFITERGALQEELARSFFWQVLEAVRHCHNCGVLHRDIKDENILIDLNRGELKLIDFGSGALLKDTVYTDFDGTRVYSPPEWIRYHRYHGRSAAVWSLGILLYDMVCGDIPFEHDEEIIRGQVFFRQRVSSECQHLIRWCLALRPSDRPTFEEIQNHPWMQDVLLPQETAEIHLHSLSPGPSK

IC50 [1] | IC50 [3] | Structure (SMILES) | also measured
43 nM | 2 nM | Cc1c(NCCN(C)C)cc(Cl)cc1N1CCN(c2ncnc3[nH]nc(Br)c23)CC1 | IC50 [2]: 25 nM; IC50 [4]: 248 nM; IC50 [5]: 311 nM; IC50 [6]: < 500 nM; IC50 [7]: 53 nM
– | 107 nM | Clc1cccc(N2CCN(c3ncnc4[nH]ncc34)CC2)c1 | –
– | > 2000 nM | Cc1nc(N2CCN(c3cc(Cl)ccc3C)CC2)c2cn[nH]c2n1 | –
41 nM | 29 nM | Cc1ccc(Cl)cc1N1CCN(c2ncnc3[nH]nc(C(F)(F)F)c23)CC1 | –
45 nM | 2 nM | CCc1n[nH]c2ncnc(N3CCN(c4cc(Cl)cc(NCCN(C)C)c4C)CC3)c12 | AUC/dose [8]: 1.72 µM·kg·h/mg; AUC/dose [9]: 0.45 µM·kg·h/mg; half-life [10]: 2.9 h; inhibition in vivo at 100 mg/kg [11]: > 60%; growth inhibition (GI) [12]: Dose-dependent effect; inhibition in vivo at 100 mg/kg [13]: 49%; IC50 [2]: 42 nM; Cmax [14]: 1470 nM; Cmax [15]: 150 nM; IC50 [4]: 68 nM; IC50 [5]: 3020 nM; half-life [16]: 3.3 h; Vd [17]: 3.7 L/kg; bioavailability [18]: 23%; clearance [19]: 17.4 mL/min/kg; inhibition in vivo at 30 mg/kg [20]: 21%; IC50 [7]: 371 nM; inhibition in vivo at 300 mg/kg [21]: 69%
143 nM | 6 nM | CCc1n[nH]c2ncnc(N3CCN(c4cc(Cl)cc(OCCN(C)C)c4C)CC3)c12 | –
– | 196 nM | Clc1cccc(N2CCN(c3[nH]cnc4ncnc3-4)CC2)c1 | –
207 nM | 16 nM | Cc1ccc(Cl)cc1N1CCN(c2ncnc3[nH]nc(C(C)C)c23)CC1 | –
243 nM | 5 nM | CCc1n[nH]c2ncnc(N3CCN(c4cc(Cl)cc(OCCN5CCCC5)c4C)CC3)c12 | –
152 nM | 2 nM | CCc1n[nH]c2ncnc(N3CCN(c4cc(Cl)cc(CCCN5CCCC5)c4C)CC3)c12 | –
– | 3 nM | Cc1ccc(Cl)cc1N1CCN(c2ncnc(N)c2[N+](=O)[O-])CC1 | –
– | 85 nM | Nc1ncnc(N2CCN(c3cccc(Cl)c3)CC2)c1[N+](=O)[O-] | –
– | 162 nM | Clc1cccc(N2CCN(c3ncnc4[nH]ccc34)CC2)c1 | –
150 nM | 6 nM | CCc1n[nH]c2ncnc(N3CCN(c4cc(Cl)ccc4C)CC3)c12 | AUC/dose [8]: 1.74 µM·kg·h/mg; AUC/dose [9]: 0.02 µM·kg·h/mg; half-life [10]: 7.1 h; Cmax [14]: 6290 nM; Cmax [15]: 30 nM; half-life [16]: 1.4 h; Vd [17]: 6.3 L/kg; bioavailability [18]: 2%; clearance [19]: 25.8 mL/min/kg
50 nM | 4 nM | Cc1c(NCCN(C)C)cc(Cl)cc1N1CCN(c2ncnc3[nH]nc(C(F)(F)F)c23)CC1 | IC50 [2]: 6 nM; IC50 [4]: 24 nM; IC50 [5]: 477 nM; IC50 [7]: 74 nM
275 nM | 6 nM | CCCc1n[nH]c2ncnc(N3CCN(c4cc(Cl)ccc4C)CC3)c12 | –
80 nM | 3 nM | CCc1n[nH]c2ncnc(N3CCN(c4cc(Cl)cc(NCCN5CCCC5)c4C)CC3)c12 | –
1130 nM | 13 nM | Cc1ccc(Cl)cc1N1CCN(c2ncnc3[nH]ncc23)CC1 | –
– | > 2000 nM | Cc1c(N)ncnc1N1CCN(c2cccc(Cl)c2)CC1 | –
211 nM | 3 nM | CCc1n[nH]c2ncnc(N3CCN(c4cc(Cl)cc(CCCN(CC)CC)c4C)CC3)c12 | –
184 nM | 3 nM | CCc1n[nH]c2ncnc(N3CCN(c4cc(Cl)cc(NCCN(CC)CC)c4C)CC3)c12 | –
500 nM | 9 nM | Cc1ccc(Cl)cc1N1CCN(c2ncnc3[nH]nc(C)c23)CC1 | –
– | > 2000 nM | Nc1cc(N2CCN(c3cccc(Cl)c3)CC2)ncn1 | –
339 nM | 11 nM | CCc1n[nH]c2ncnc(N3CCN(c4cc(Cl)cc(OCCN(CC)CC)c4C)CC3)c12 | –
86 nM | 7 nM | Cc1ccc(Cl)cc1N1CCN(c2ncnc3[nH]nc(Br)c23)CC1 | –
